Measurements reported in ChEMBL document CHEMBL4325891 (Eur J Med Chem, 2019).
Activity calls are given as the source filed them. The rule behind the calls is not given here. Where a SMILES comes first, the peptide text is derived from it. The star is where a group is joined. Doxorubicin(Traut) = COc1cccc2c1C(=O)c1c(O)c3c(c(O)c1C2=O)C[C@@](O)(C(=O)CO)C[C@@H]3O[C@H]1C[C@H](NC(=N)CCCS*)[C@H](O)[C@H](C)O1; βAla = NCCC(=O)O

Assays:
CCRF-CEM [1] = assay: Inhibition of cell proliferation in human CCRF-CEM cells at 5 uM after 72 hrs by MTT or MTS assay relative to control; format: functional
In short: (§1)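 Seeding was 5000 cells/well for HEK-293, SKOV-3 and HT-1080, and 50,000 for CCRF-CEM, 24 h before dosing. CCRF-CEM was grown in RPMI and the others in EMEM with 10% FBS. Compounds were given at 5 μM for 24 or 72 h at 37 °C, with water/0.025% DMSO as negative control. Adherent lines received fresh medium before adding MTT (595 nm) or MTS (490 nm). Background-corrected OD is expressed as percent of control; triplicate runs.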

HT-1080 [2] = assay: Inhibition of cell proliferation in human HT1080 cells at 5 uM after 24 hrs by MTT or MTS assay relative to control; format: functional; settings: for inhibition at 5 µM: HT-1080, 24 h; in short: as §1
[3] = Drug uptake in human SKOV3 cells nucleus at 5 uM after 1 to 24 hrs by DAPI staining based fluorescence microscopic method; format: ADME, subcellular; settings: sk-ov-3, 5 µM
In short: (§2)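 1×10^4 cells per chamber were allowed to attach and then cultured overnight. Compounds were added at 5 μM final in fresh medium for 1 h or 24 h, with untreated cells as control. Cells were then washed with DPBS and fixed in 4% paraformaldehyde for 30 min.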

CCRF-CEM [4] = assay: Inhibition of cell proliferation in human CCRF-CEM cells at 5 uM after 24 hrs by MTT or MTS assay relative to control; format: functional; in short: as §1
[5] = Drug uptake in human MCF7 cells nucleus at 5 uM after 1 to 24 hrs by DAPI staining based fluorescence microscopic method; format: ADME, subcellular; settings: mcf7, 5 µM; in short: as §2
HT-1080 [6] = assay: Inhibition of cell proliferation in human HT1080 cells at 5 uM after 72 hrs by MTT or MTS assay relative to control; format: functional; settings: for inhibition at 5 µM: HT-1080, 72 h
[7] = Drug uptake in human HT1080 cells nucleus at 5 uM after 1 to 24 hrs by DAPI staining based fluorescence microscopic method; format: ADME, subcellular; settings: ht-1080, 5 µM; in short: as §2
[8] = Drug uptake in human CCRF-CEM cells at 50 uM after 3 hrs by flow cytometry; format: ADME, cell-based
[9] = Drug uptake in human MDA-MB-468 cells nucleus at 5 uM after 1 to 24 hrs by DAPI staining based fluorescence microscopic method; format: ADME, subcellular; settings: mda-mb-468, 5 µM; in short: as §2
[10] = Inhibition of cell proliferation in HEK293 cells at 5 uM after 24 hrs by MTT or MTS assay relative to control; format: cell-based; settings: human
[11] = Drug uptake in human HT1080 cells at 50 uM after 3 hrs by flow cytometry; format: ADME, cell-based; settings: ht-1080, 3 h
[12] = Inhibition of cell proliferation in HEK293 cells at 5 uM after 72 hrs by MTT or MTS assay relative to control; format: cell-based; settings: human; in short: as §1
SK-OV-3 [13] = assay: Inhibition of cell proliferation in human SKOV3 cells at 5 uM after 72 hrs by MTT or MTS assay relative to control; format: functional; settings: SK-OV-3, 72 h
[14] = Drug uptake in HEK293 cells at 50 uM after 3 hrs by flow cytometry; format: ADME, cell-based; settings: human, hek293, 3 h
SK-OV-3 [15] = assay: Inhibition of cell proliferation in human SKOV3 cells at 5 uM after 24 hrs by MTT or MTS assay relative to control; format: functional; settings: SK-OV-3, 24 h
[16] = Drug uptake in human SKOV3 cells at 50 uM after 3 hrs by flow cytometry; format: ADME, cell-based; settings: sk-ov-3, 3 h
C2C12 [17] = assay: Induction of ROS generation in mouse C2C12 cells at 0.5 uM after 72 hrs by H2DCFDA staining based flow cytometry relative to control; format: cell-based; settings: c2c12, 72 h
[18] = Cytotoxicity against mouse C2C12 cells assessed as cell viability at 5 uM after 72 hrs by MTT assay relative to control; format: cell-based; settings: read-out: Activity
In short: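 C2C12 mouse myoblasts grown in DMEM with 10% FBS, seeded at 10,000 cells/well 24 h before dosing. Compound exposure for 72 h at 37 °C, then MTT read-out. Viability expressed relative to untreated control, set at 100%. Run in triplicate.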

C2C12 [19] = assay: Induction of FeCl2-mediated ROS generation in mouse C2C12 cells at 0.5 uM after 72 hrs by H2DCFDA staining based flow cytometry relative to control; format: cell-based; settings: c2c12, 72 h
In short: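 C2C12 cells were seeded in DMEM with 10% FBS and cultured 24 h. They were then incubated 72 h in serum-free DMEM with 10 μM Fe²⁺ (FeCl₂), with or without compound at 0.5 μM. Cells were harvested and stained with 10 μM H₂DCFDA in HBSS for 30 min at 37 °C before flow cytometry. The mean signal of 5000 cells is expressed as fold of control; experiments were done twice.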

[20] = Drug uptake in human SKOV3 cells at 5 uM after 3 hrs by flow cytometry; format: ADME, cell-based; settings: sk-ov-3, 3 h
In short: (§3)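 Adherent cells were plated at 5×10^4 per well in serum-free medium and left overnight, then exposed to 5 μM compound for 3 h at 37 °C, with untreated cells as control. Cells were washed with DPBS, trypsinised for 5 min and washed twice. Flow cytometry read the Texas Red channel, giving the mean fluorescence of 10,000 cells, in triplicate.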

[21] = Drug uptake in human HT1080 cells at 5 uM after 3 hrs by flow cytometry; format: ADME, cell-based; settings: ht-1080, 3 h; in short: as §3

| SMILES | inhibition at 5 µM (CCRF-CEM [1]) [%] | inhibition at 5 µM (HT-1080 [2]) [%] | Drug uptake [3] | inhibition at 5 µM (CCRF-CEM [4]) [%] | Drug uptake [5] | inhibition at 5 µM (HT-1080 [6]) [%] | Drug uptake [7] | Drug uptake [9] | inhibition at 24 h, 5 µM [10] [%] | Drug uptake [11] | inhibition at 72 h, 5 µM [12] [%] | inhibition at 5 µM (SK-OV-3 [13]) [%] | inhibition at 5 µM (SK-OV-3 [15]) [%] | fold change (FC) (C2C12 [17]) | viability at 72 h, 5 µM [18] [%] | other results |
| --- | --- | --- | --- | --- | --- | --- | --- | --- | --- | --- | --- | --- | --- | --- | --- | --- |
| COc1cccc2c1C(=O)c1c(O)c3c(c(O)c1C2=O)C[C@@](O)(C(=O)CO)C[C@@H]3O[C@H]1C[C@H](NC(=N)CCCSSc2ccccn2)[C@H](O)[C@H](C)O1 | 73 | 80 | Active | 46 | Active | 68 | Active | Active | 66 | Active | 60 | 39 | 72 |  |  | Drug uptake [8]: Active; Drug uptake [14]: Active |
| COc1cccc2c1C(=O)c1c(O)c3c(c(O)c1C2=O)C[C@@](O)(C(=O)CO)C[C@@H]3O[C@H]1C[C@H](NC(=N)CCCS)[C@H](O)[C@H](C)O1 | 73 | 62 | Active | 48 | Active | 68 | Active | Active | 61 |  | 64 | 42 |  |  |  |  |
| COc1cccc2c1C(=O)c1c(O)c3c(c(O)c1C2=O)C[C@@](O)(C(=O)CO)C[C@@H]3O[C@H]1C[C@H](NC(=N)CCCSSC[C@@H]2NC(=O)[C@H](CCCNC(=N)N)NC(=O)[C@H](Cc3c[nH]c4ccccc34)NC(=O)[C@H](CCCNC(=N)N)NC(=O)[C@H](Cc3c[nH]c4ccccc34)NC(=O)[C@H](CCCCNC(=O)CCN)NC(=O)[C@H](Cc3c[nH]c4ccccc34)NC(=O)[C@H](CCCNC(=N)N)NC(=O)[C@H](Cc3c[nH]c4ccccc34)NC(=O)[C@H](CCCNC(=N)N)NC2=O)[C@H](O)[C@H](C)O1 (cyclo(C(Doxorubicin(Traut))RWRWK(βAla)WRWR)) |  |  | Active |  | Active |  | Active | Active |  | Active |  |  |  | 1.05 | 71 | Drug uptake [16]: Active; Activity (C2C12 [19]): Non-Toxic |
| N=C(N)NCCC[C@@H]1NC(=O)[C@H](CS)NC(=O)[C@H](CCCNC(=N)N)NC(=O)[C@H](Cc2c[nH]c3ccccc23)NC(=O)[C@H](CCCNC(=N)N)NC(=O)[C@H](Cc2c[nH]c3ccccc23)NC(=O)[C@H](CCCCNC(=O)CCN)NC(=O)[C@H](Cc2c[nH]c3ccccc23)NC(=O)[C@H](CCCNC(=N)N)NC(=O)[C@H](Cc2c[nH]c3ccccc23)NC1=O (cyclo(CRWRWK(βAla)WRWR)) |  |  |  |  |  |  |  |  |  |  |  |  |  |  |  | inhibition (CCRF-CEM [1]): inactive; inhibition (HT-1080 [2]): inactive; inhibition (CCRF-CEM [4]): inactive |
| COc1cccc2c1C(=O)c1c(O)c3c(c(O)c1C2=O)C[C@@](O)(C(=O)CO)C[C@@H]3O[C@H]1C[C@H](N)[C@H](O)[C@H](C)O1 [DOXORUBICIN] | 69 | 66 | Active | 45 | Active |  | Active | Active | 57 |  |  | 51 | 66 to 76 | 1.09 | 28.6 | Drug uptake [20]: Active; Drug uptake [21]: Active; inhibition (HT-1080 [6]): inactive; fold change (FC) (C2C12 [19]): 3.48 |
